As a reminder, the MIC90 is the lowest concentration that inhibits either 90% of growth or 90% of the strains tested, depending on the study. The low end stands for higher susceptibility, the high end for lower susceptibility.

In brackets after ≈: the same amount, converted by molar mass. Bounds are passed on as bounds.

MIC90 data for 7 compounds are collected here from ChEMBL document CHEMBL4765453, “Phenanthrolinic analogs of quinolones show antibacterial activity against M. tuberculosis” (Eur J Med Chem, 2020).

Type in all cases: functional
Holding throughout (conditions): time 7 day

Test [1] relates to Mycobacterium tuberculosis. Kind of test: Antitubercular activity against FQ resistant Mycobacterium tuberculosis H37Rv harboring gyrA Ala-90-Val/gyrB Glu-540-Val mutant measured after 7 days by resazurin microtiter assay. The method in brief: (§1)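 Resazurin microtiter assay with two-fold drug dilutions in complete 7H9 broth. Exponential-phase cells are diluted to a final OD600 of 0.005 in 7H9 without Tween. Incubation is 7 days at 37°C, then 0.01% resazurin is added and plates are held 24 h more. MIC is the lowest concentration preventing the blue-to-pink change. Each MIC is determined three times in duplicate experiments.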
On the technique in general: Resazurin is reduced to fluorescent resorufin, in cell work by metabolically active cells.

The test system of test [2] is Mycobacterium tuberculosis. Briefly: Antitubercular activity against FQ resistant Mycobacterium tuberculosis H37Rv harboring gyrA Asp-94-Gly/gyrB Asp-500-Asn mutant measured after 7 days by resazurin microtiter assay. The method in brief: as §1
Test [3] relates to Mycobacterium tuberculosis. Briefly: Antitubercular activity against FQ resistant Mycobacterium tuberculosis H37Rv harboring gyrA Gly-88-Cys mutant measured after 7 days by resazurin microtiter assay. The method in brief: as §1
The subject of test [4] is Mycobacterium tuberculosis. Briefly: Antitubercular activity against FQ resistant Mycobacterium tuberculosis H37Rv harboring gyrA Ala-90-Val mutant measured after 7 days by resazurin microtiter assay. The essentials:
as §1

The test system of test [5] is Mycobacterium tuberculosis. Briefly: Antitubercular activity against FQ resistant Mycobacterium tuberculosis H37Rv harboring gyrA Asp-94-Gly mutant measured after 7 days by resazurin microtiter assay. The method in brief:
as §1

The subject of test [6] is Mycobacterium tuberculosis. Kind of test: Antitubercular activity against FQ resistant Mycobacterium tuberculosis H37Rv harboring gyrA Ser-91-Pro mutant measured after 7 days by resazurin microtiter assay. The essentials: as §1

As to `Cn1cc(C(=O)O)c(=O)c2cc([N+](=O)[O-])c3cccnc3c21`, the MIC90 in test [1] turned out to be 5.28 µM (≈ 1.58 µg/mL); in test [2], 5.28 µM (≈ 1.58 µg/mL); in test [3], 2.64 µM (≈ 0.79 µg/mL); in test [4], 5.28 µM (≈ 1.58 µg/mL); in test [5] it was 2.64 µM (≈ 0.79 µg/mL); in test [6], 5.28 µM (≈ 1.58 µg/mL).
Regarding `CCOC(=O)c1cn(C)c2c(cc([N+](=O)[O-])c3cccnc32)c1=O`, the MIC90 in test [1] was above 50 µM; in test [2], above 50 µM; in test [3] it was above 50 µM; in test [4] it was above 50 µM; in test [5], 1.21 µM (≈ 0.396 µg/mL); in test [6], above 50 µM.
Take `CCn1cc(C(=O)O)c(=O)c2cc([N+](=O)[O-])c3cccnc3c21`: the MIC90 in test [1] was found to be 11.68 µM (≈ 3.66 µg/mL); in test [2], 5.84 µM (≈ 1.83 µg/mL); in test [3] it was 11.68 µM (≈ 3.66 µg/mL); in test [4], 11.68 µM (≈ 3.66 µg/mL); in test [5] it was 2.99 µM (≈ 0.937 µg/mL); in test [6], 11.68 µM (≈ 3.66 µg/mL).
Regarding `CCOC(=O)c1cn(CC)c2c(cc([N+](=O)[O-])c3cccnc32)c1=O`, the MIC90 in test [1] is above 50 µM; in test [2], above 50 µM; in test [3], above 50 µM; in test [4], above 50 µM; in test [5], 4.99 µM (≈ 1.7 µg/mL); in test [6] it was above 50 µM.
Consider `COc1c(N2C[C@@H]3CCCN[C@@H]3C2)c(F)cc2c(=O)c(C(=O)O)cn(C3CC3)c12` [MOXIFLOXACIN], for which the MIC90 in test [1] turned out to be 6.16 µM (≈ 2.47 µg/mL); in test [2] it was 6.16 µM (≈ 2.47 µg/mL); in test [3] it was 6.16 µM (≈ 2.47 µg/mL); in test [4], 3.08 µM (≈ 1.24 µg/mL); in test [5] it was 3.08 µM (≈ 1.24 µg/mL); in test [6] it was 6.16 µM (≈ 2.47 µg/mL).
Regarding `CCn1cc(C(=O)O)c(=O)c2ccc(C)nc21` [NALIDIXIC ACID], the MIC90 in test [1], in test [2], in test [3], in test [4], in test [5] and in test [6] was above 50 µM in each case.
Take `CC1COc2c(N3CCN(C)CC3)c(F)cc3c(=O)c(C(=O)O)cn1c23` (configuration not stated) [OFLOXACIN]: the MIC90 was found to be 27.6 µM (≈ 9.97 µg/mL) in test [1]; 27.6 µM (≈ 9.97 µg/mL) in test [2]; 27.6 µM (≈ 9.97 µg/mL) in test [3]; 13.8 µM (≈ 4.99 µg/mL) in test [4]; 13.8 µM (≈ 4.99 µg/mL) in test [5]; 27.6 µM (≈ 9.97 µg/mL) in test [6].
